The text below walks through data of the RNAGym collection of RNA variant scans (doi:10.1126/science.aae0568).

B1: tRNA (parent)
chain: GUUCCGUUGGCGUAAUGGUAACGCGUCUCCCUCCUAAGGAGAAGACUGCGGGUUCGAGUCCCGUACGGAACG

Fewer inactive variants are shown than the library holds.

In this data set the parent is B1. The data set can be described thus: yeast fitness relative to wild type (ratio to wild type); higher = fitter; tRNA-Arg(CCU), competitive growth, 37 C, YPD. In short, it runs like this: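 Variants of the tRNA-Arg(CCU) gene, chemically synthesised with a 3% per-site mutation rate at 69 sites, were placed at the native genomic locus in Saccharomyces cerevisiae. The pooled strains were competed in YPD at 37°C for 24 hours in six parallel replicates. Gene amplicons from the start population and from each end population were read by 100-nucleotide paired-end sequencing. Darwinian fitness relative to wild type came from changes in genotype frequencies; genotypes needed ≥ 100 starting reads, and estimates < 0.5 were set to 0.5.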
With GUUCCGUUGGCCUAAUGGUAACGCGUCUCCCUCCUAGAGAGAAGACAGCGGGUUCGAGUCCCGUACGGAACG [G12C A37G G38A U47A], the yeast fitness is at most 0.5.

Regarding GUUCCGUUGGCCUAAUGGUCACGCGUCUCCGUCCUAAGGAGAAGACUGCGCGUUCGAGUCCCGUACGGAACG [G12C A20C C31G G51C], the yeast fitness is at most 0.5.

As to GUUCCGUUGGCCUUAUGGUUACACGUCUCCCUCCUAAGGAGAAAACUGCGGGUUCGGGUCCCGUACGGAUCG [G12C A14U A20U G23A G44A A57G A70U], the yeast fitness stood at 0.575.

In the case of GUUCCGUUGGCCUAAUGGUAACGCGUCUCCCUCCUAAGGAGAAGACUGCGGGUUCGAGUCCCGUACGGAGCG [G12C A70G], the yeast fitness worked out at 0.845.

As to GUUCCGUUGGCCUAAUGGUAACGCGUCUCCCUCCUAAGGAGAAGACUGCGGGUUCGAGUCCCGUACGGACCG [G12C A70C], the yeast fitness turned out to be 0.833.

Turning to GUUCCGUUGGCCUAGUGGUAACGCGUCUCCCUCCUAUGGGGAAGACUGCGGGUCCGAGUCCCGUAGGGAACG [G12C A15G A37U A40G U54C C66G], the yeast fitness came out at 0.538.

With GUUCCGUUGGCCUAAUGGUAACGCGUCUCCCUCCUAAGGAGAAGUCUGCGGGUUCGACUCCCGUUCGGAUCG [G12C A45U G58C A65U A70U], the yeast fitness is at most 0.5.

Consider GUUCCGUUGGCCUAAUGGUCACGCGUCUCCCUCGUAAGGAGAAGACUGCGGGUGCGAGUCCCGUACGGAACG [G12C A20C C34G U54G], for which the yeast fitness is at most 0.5.

For GUUCCGUUGGCCUACUGGUAACGCGUCUCCCUCCUAAGGAGAAGACUGCGGGUUCGAGUCCCGUACGGAACG [G12C A15C], the yeast fitness is 0.67.

Consider GUUCCGUUGGCCUAAUGGUAACGCGUCUCCCUCCUAAGGAGAAGACUGCGGGUUCGAGUCCCGUUCGGAUCG [G12C A65U A70U], for which the yeast fitness turned out to be 0.606.

Regarding GUUCCGUUGGCCUAAUGGUAGCGCGCCUCCUUCCUAAGGAGAAGACUGCGGGUUCGAGUCCCGUACGGAACG [G12C A21G U26C C31U], the yeast fitness was at most 0.5.

In the case of GUUCCGUUGGCCUAAUGGUUACGCAUCUCCCUCCUGAGGAGAAGACUGCGGGUUCGAGUCCCGUACGGAACG [G12C A20U G25A A36G], the yeast fitness was at most 0.5.

Take GUUCCGUUGGCCUAAUGGUAACGCGUCUCCCUCCUCAGGUGAAGACUGCGGGUUCGAGUCCCGUAUGGUACG [G12C A36C A40U C66U A69U]: the yeast fitness was at most 0.5.

Take GUUCCGUUGGCCUAAUGGUAACGCGUCUCCCUCCUAUGGAGAACACUGCGGGUUCGAGUCCCGUACGGAACG [G12C A37U G44C]: the yeast fitness came out at 0.538.

Regarding GUUCCGUUGGCCUAAUGGUAACGCGUCUCCCUCCUAAGGAGGAGACCGCGGGUUCGAGUCCCGUACGGAACG [G12C A42G U47C], the yeast fitness turned out to be 0.634.

As for GUUCCGUUGGCCUAAUGGUUACGUGUCUCCCUCCUAAGGAGAAGACUGCGAGUUCGAGUCCCGUACGCAACG [G12C A20U C24U G51A G68C], the yeast fitness is at most 0.5.

With GUUCCGUUGGCCUAAUGGUUACGCAUCUCCCUCCUAAGGAGAAGACUGCGGGUUCGAGACCCGUACGGAACG [G12C A20U G25A U59A], the yeast fitness is at most 0.5.

Turning to GUUCCGUUGGCCUACUGGAAACGCGUCUCCCUCUUAAGGAGAAGACUGAGGGUUCGAGUCCCGUACGGAACG [G12C A15C U19A C34U C49A], the yeast fitness was at most 0.5.

Take GUUCCGUUGGCCUAGUGGUAACGUGUCUCCCUCCUAAGGAGAGGACUGCGGGUUCGAGUCCCGUACGGAACG [G12C A15G C24U A43G]: the yeast fitness came out at 0.522.

Take GUUCCGUUGGCCUCAUGGUAACGCGCCUCCCUCCUAAGGUACAGACUGCGGGUUCGAGUCCCGUACGGAACG [G12C A14C U26C A40U G41A A42C]: the yeast fitness was at most 0.5.

Turning to GUUCCGUUGGCCUAAUGGUAACGCGUCUCCCUCCUAAGGAGAAGACUGCGGGUUCGAGUCCCGUUCGUAACG [G12C A65U G68U], the yeast fitness came out at 0.653.

As for GUUCCGUUGGCCUAAUGGUUACGCGUCUCUCUCCUAAAGAGAAGACUGCGGGUUUGAGUCCCGUAUGGAACG [G12C A20U C30U G38A C55U C66U], the yeast fitness is at most 0.5.

Consider GUUCCGUUGGCCUAAUGGUAACGCGUCUCCCUCCUACGGAGAAGACUGCGGGUUCGAGUCCCGUACGGAACG [G12C A37C], for which the yeast fitness is 0.648.

With GUUCCGUUGGCCUACUGGUUACGCGUCUCCCUCCUAAGGAAAAGACUGCGGGUUCGAGUCCCGUACGGAACG [G12C A15C A20U G41A], the yeast fitness is at most 0.5.

As to GUUCCGUUGGCCUAAUGGUUACGCGUCUCCCUUCUAUGGAGAAGACUGCGGGUUCGUGUCCCGUACGGAACG [G12C A20U C33U A37U A57U], the yeast fitness is at most 0.5.

Turning to GUUCCGUUGGCCUAAUGGUACCGCGCCCCCCUCCUAAGGAGAAGAGUGCGGGUUUGAGUCCCGUACGGAACG [G12C A21C U26C U28C C46G C55U], the yeast fitness is at most 0.5.

For the variant GUUCCGUUGGCCUGAUGGUAACGCGUUUCCCUACUAAGGAGAAGCCUGCGGGUACGAGUCCCGUACGGAACG [G12C A14G C27U C33A A45C U54A], the yeast fitness is at most 0.5.

For the variant GUUCCGUUGGCCUAAUGGUUAGGCGUCUCCCUCCUAAGGAGAAGACUGCAGGUUCGAGUCACGUACGGAACG [G12C A20U C22G G50A C61A], the yeast fitness was 0.567.

GUUCCGUUGGCCUAAUGGUAACGCGUCUCCCUCCUAUAGAGAAGACUGCGGGUUGGAGUCCCGUACGGAACG [G12C A37U G38A C55G]: the yeast fitness is at most 0.5.

For GUUCCGUUGGCCUAAUGGUCACGAGUCUCCCUCCUCAGGAGAAGACUCCGGGUUCGAGUCCCGUACGGAACG [G12C A20C C24A A36C G48C], the yeast fitness is at most 0.5.

As to GUUCCGUUGGCCUAAUGGUUACGCGUCUCCAUCCUAAGGAGAAGACUGCGGGUUCGAGUCCCGUGCGGAACG [G12C A20U C31A A65G], the yeast fitness was at most 0.5.

With GUUCCGUUGGCCUAAUGGUAACGCGUCUCCCUCCUAAGGAGAGGACUGCGCGUUCGAGCCCGGUACGGAUCG [G12C A43G G51C U59C C62G A70U], the yeast fitness was at most 0.5.

With GUUCCGUUGGCCUUAUGGUAACGCGUGUCCCUCCUAAGGAGAAGUGUGCGGGUUCAAGUCCCGUACGGAACG [G12C A14U C27G A45U C46G G56A], the yeast fitness is at most 0.5.

For the variant GUUCCGUUGGCCUUAUGGUUACACGUCUCCCUCCUAAGGAGAAGACUGCGGGUUCGAGUCCCGUACGAAACG [G12C A14U A20U G23A G68A], the yeast fitness is at most 0.5.

As to GUUCCGUUGGCCUAAUGGUAACGCGUCUCCCUCCUAAGGUGAAGACUGGAGGUUCGAGUCCCGUACGGAACG [G12C A40U C49G G50A], the yeast fitness was at most 0.5.

In the case of GUUCCGUUGGCCUAAUGGUAACGCGUCUCCCUCCUAAGGAGGAGACUGCGGGUUCGAGUCCCGUACGGAACG [G12C A42G], the yeast fitness was 0.902.

As for GUUCCGUUGGCCUAAUGGUUACGCGUCUCUCUCCUAAGGAGAAGACUGCGGGUUCGAGUCCCGUGCGGCACG [G12C A20U C30U A65G A69C], the yeast fitness is at most 0.5.
